Hits are enriched below; roughly 2.7% of the tested compounds scored in any of these assays.
IMP-1 inh-1 – IMP-1 metallo-beta-lactamase inhibitors, primary screen, biochemical, epi-absorbance readout, Pseudomonas aeruginosa enzyme; metallo-beta-lactamase IMP-1 (Pseudomonas aeruginosa); purified IMP-1, nitrocefin hydrolysis, epi-absorbance fluorescence; inhibition, % at 5.6 µM; 290,000 compounds, 0.45% hits; AID 1556, 2009;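 active = inhibition above the mean plus 3 SD of all compounds in the same screening run, cut at about 4.5% in these data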
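assay system = purified recombinant IMP-1 metallo-beta-lactamase enzyme | schedule = 15 min preincubation plus 25 min reaction at 25 °C | signal = Epi-absorbance fluorescence, 480 nm excitation, 530 nm emission | read-out basis = percent inhibition from optical density relative to buffer-blank wells | controls = IMP-1 with DMSO as 0%, enzyme-free DMSO as 100%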
VIM-2 inhibitor – VIM-2 metallo-beta-lactamase inhibitors, primary screen, biochemical, epi-absorbance readout, Pseudomonas aeruginosa enzyme. purified VIM-2, nitrocefin hydrolysis, epi-absorbance fluorescence. inhibition, % at 5.6 µM. 290,000 compounds, 0.89% hits;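 active = inhibition above the mean of all tested compounds plus 3 SD, cutoff set per screening run, cut at about 7.5% in these data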;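 note: red hydrolysis product quenches plate fluorescence so inhibitors raise well fluorescence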
PfM18AAP inh – PfM18AAP inhibitors, malaria aminopeptidase, primary screen, biochemical, QFRET, recombinant enzyme; 290,000 compounds, 1.2% hits; H-Glu-NHMec fluorogenic cleavage; AID 1822, 2009; inhibition, % at 7.35 µM; M18 aspartyl aminopeptidase (Plasmodium falciparum 3D7);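 active = inhibition above the campaign mean inhibition over all tested compounds plus 3 SD, cut at about 28% in these data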
CTSL1 counter – Fasciola hepatica cathepsin L1 inhibitors, primary screen, counter-screen for PFM18AAP inhibitor project, biochemical, QFRET, fluorogenic peptide substrate; recombinant F. hepatica cathepsin L1, Z-Leu-Arg-MCA fluorescence; 300,000 compounds, 0.49% hits; inhibition, % at 5.96 µM;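 active = inhibition above the mean of all tested compounds plus 3 SD, set per screening campaign, cut at about 17% in these data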
IMP-1 inh-2 – IMP-1 metallo-beta-lactamase inhibitors, confirmation, selectivity assay for selective VIM-2 inhibitor project, biochemical, epi-absorbance readout, triplicate; shares compounds with VIM-2 inhibitor; purified IMP-1, nitrocefin hydrolysis, epi-absorbance fluorescence; inhibition, % at 5.6 µM; 1,300 tested, under 10 active; AID 1856, 2009; call rule not given here
VIM-2 FRET ctr – VIM-2 inhibitors in FRET format, confirmation, artefact control for selective VIM-2 inhibitor project, biochemical, epi-absorbance artifact exclusion; inhibition, % at 5.6 µM; shares compounds with VIM-2 inhibitor; purified VIM-2, CCF2 FRET substrate hydrolysis; 1,300 compounds, 23% hits;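 active = inhibition above the mean of all tested compounds plus 3 SD, cut at about 19% in these data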
TEM-1 counter – TEM-1 serine beta-lactamase inhibitors, counter-screen for VIM-2 inhibitor project, biochemical, epi-absorbance, HTS. shares compounds with VIM-2 inhibitor. Purified TEM-1, nitrocefin hydrolysis, epi-absorbance fluorescence. inhibition, % at 5.6 µM. 1,300 compounds, 3% hits. AID 1866, 2009;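 active = inhibition above that campaign's mean inhibition plus 3 SD, cut at about 0.46% in these data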
Target sequence (P62593 whole entry, looked up): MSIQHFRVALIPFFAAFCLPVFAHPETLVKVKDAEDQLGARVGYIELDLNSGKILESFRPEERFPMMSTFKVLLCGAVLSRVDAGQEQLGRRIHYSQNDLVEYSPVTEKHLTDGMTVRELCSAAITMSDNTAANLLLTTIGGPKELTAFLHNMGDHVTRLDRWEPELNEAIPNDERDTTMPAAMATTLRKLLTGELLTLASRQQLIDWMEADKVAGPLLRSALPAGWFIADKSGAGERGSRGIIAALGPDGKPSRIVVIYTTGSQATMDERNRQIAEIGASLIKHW
VIM-2 inh conf – VIM-2 metallo-beta-lactamase inhibitors, confirmation, biochemical, epi-absorbance, hits shared with IMP-1 screen | shares compounds with VIM-2 inhibitor | purified VIM-2, nitrocefin hydrolysis | inhibition, % at 5.6 µM | 1,300 compounds, 96% hits | AID 2187, 2009;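 active = inhibition of the VIM-2 beta-lactamase enzyme above about 11% from the earlier first-round screen, limit read from the data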
Of the large screens only hits and unclear results are named; the others gave an inactive call (follow-up assays come after a bar, where shown).

CCOC(=O)NC(=O)/C(C#N)=C\Nc1ccc(Cl)cc1Cl	none
Cc1ccccc1C(=O)Nc1nnc(SCC(=O)NCc2ccco2)s1	VIM-2 inhibitor 52 | IMP-1 inh-2 inactive | VIM-2 FRET ctr 75 | TEM-1 counter inactive | VIM-2 inh conf 61
CC(C)CCNC(=O)c1onc(CSc2ccccc2)c1C(=O)NCCC(C)C	none (no result: IMP-1 inh-1, VIM-2 inhibitor, PfM18AAP inh)
COc1ccc2c(c1)C(=O)c1ccccc1CO2	none
O=C(NCc1ccc2[nH]c3c(c2c1)CCCC3)c1ccc(S(=O)(=O)N2CCOCC2)cc1	VIM-2 inhibitor 14 | IMP-1 inh-2 inactive | VIM-2 FRET ctr 28 | TEM-1 counter inactive | VIM-2 inh conf 23
CN1CCN(c2ccc(-c3ccc4ccccc4n3)cc2)CC1	VIM-2 inhibitor 68 (no result: CTSL1 counter) | IMP-1 inh-2 inactive | VIM-2 FRET ctr inactive | TEM-1 counter inactive | VIM-2 inh conf 81
COc1ccc(S(=O)(=O)N2CCC(C(=O)Nc3ccc4c(c3)OCCO4)CC2)cc1OC	none
COc1ccc(/C=N/Nc2cc(C)nc3c(C)cccc23)cc1	none
COc1ccc(Cl)cc1NC(=O)CCS(=O)(=O)c1ccc(C)cc1	none
Cn1c(=S)c2[nH]c(SCCN3CCCC3)nc2n(C)c1=O	none
COc1ccc(CNC(=O)c2c(C)oc3c2C(=O)c2ccccc2C3=O)cc1	none
CC(=O)c1c(C)[nH]c(C(=O)NC(C)c2ccccc2)c1C (configuration not stated)	none
CCCc1cc(=O)oc2c(C)c(OCC(=O)NCCCn3ccnc3)ccc12	VIM-2 inhibitor 16 | IMP-1 inh-2 inactive | VIM-2 FRET ctr inactive | TEM-1 counter inactive | VIM-2 inh conf 27
CCN1C(=O)/C(=C2\SC(N3CCOCC3)=NC2=O)c2ccccc21	VIM-2 inhibitor 15 (no result: CTSL1 counter) | IMP-1 inh-2 inactive | VIM-2 FRET ctr inactive | TEM-1 counter inactive | VIM-2 inh conf 24
COc1ccc(Cl)cc1-c1n[nH]c(=S)n1C	none
CCOc1ccc(OCC)c(Nc2cc(C)nc3nc(C)nn23)c1	none
CN1CCCC1CCNc1ccc2c(=O)c3ccccc3oc2c1 (configuration not stated)	VIM-2 inhibitor 17 | IMP-1 inh-2 inactive | VIM-2 FRET ctr inactive | TEM-1 counter inactive | VIM-2 inh conf 27
C=C(C)CSc1cc(C)c(C#N)c2nc3ccccc3n12	VIM-2 inhibitor 17 | IMP-1 inh-2 inactive | VIM-2 FRET ctr inactive | TEM-1 counter inactive | VIM-2 inh conf 21
CCOC(=O)N1CCN(C(=O)c2ccccc2NS(=O)(=O)c2ccc(C)cc2)CC1	none
Cc1ccc2oc(=O)c3cc(C(=O)NCCCN4CCN(C)CC4)sc3c2c1	VIM-2 inhibitor 13.4 | IMP-1 inh-2 inactive | VIM-2 FRET ctr inactive | TEM-1 counter inactive | VIM-2 inh conf 19.8
O=C(CN1C(=O)CC(c2ccccc2)S(=O)(=O)c2ccccc21)N1CCCCC1 (configuration not stated)	none
O=C(Nc1ccc(Cl)cc1)N1CCN(c2ccc3nnc(-c4ccc(F)cc4)n3n2)CC1	none
Cc1cc2cc(C)c3nnc(SCC(=O)NCc4ccco4)n3c2cc1C	VIM-2 inhibitor 13 | IMP-1 inh-2 inactive | VIM-2 FRET ctr inactive | TEM-1 counter inactive | VIM-2 inh conf 24
CCCc1cc(=O)oc2cc(OCC(=O)NCCCn3ccnc3)c(Cl)cc12	VIM-2 inhibitor 19 | IMP-1 inh-2 inactive | VIM-2 FRET ctr inactive | TEM-1 counter inactive | VIM-2 inh conf 30
Cc1cccc(N2CC(C(=O)Nc3nnc(SCc4ccccn4)s3)CC2=O)c1 (configuration not stated)	none
CN(C)S(=O)(=O)Nc1cc(Cl)cc(Cl)c1	none
NC(=O)C1CCN(C2=C(NS(=O)(=O)c3ccc(Br)cc3)C(=O)c3ccccc3C2=O)CC1	none
CS(=O)(=O)N1CCN(c2ccccc2[N+](=O)[O-])CC1	none
Cn1c(-c2sccc2OCc2ccccc2)n[nH]c1=S	VIM-2 inhibitor 35.2 | IMP-1 inh-2 inactive | VIM-2 FRET ctr 71.7 | TEM-1 counter inactive | VIM-2 inh conf 54.2
CN(C)S(=O)(=O)c1ccc(NC(=O)COc2ncnc3sccc23)cc1	VIM-2 inhibitor 21.8 | IMP-1 inh-2 inactive | VIM-2 FRET ctr inactive | TEM-1 counter inactive | VIM-2 inh conf inactive
C/C(=N\NC(=O)Cc1ccc(Cl)cc1)c1cccc(NC(=O)c2cccnc2)c1	none (no result: CTSL1 counter)
Cc1c(OCC(=O)NCCCn2ccnc2)ccc2c3c(c(=O)oc12)CCCC3	VIM-2 inhibitor 54 | IMP-1 inh-2 inactive | VIM-2 FRET ctr inactive | TEM-1 counter inactive | VIM-2 inh conf 64
CC/C(=N\NC(=O)c1cccnc1)c1ccc2c(c1)OCCO2	VIM-2 inhibitor 45.7 | IMP-1 inh-2 inactive | VIM-2 FRET ctr inactive | TEM-1 counter inactive | VIM-2 inh conf inactive
CC1=CCC(C(=O)O)(C(=O)N/N=C/c2cccs2)C(c2ccc(Cl)cc2)C1 (configuration not stated)	VIM-2 inhibitor 15.0 | IMP-1 inh-2 inactive | VIM-2 FRET ctr inactive | TEM-1 counter inactive | VIM-2 inh conf inactive
O=C(NCc1ccc2[nH]c3c(c2c1)CCCC3)N1CCOCC1	none
CCN1CCN(C(=O)CCn2c(=O)c3cccn3c3cccnc32)CC1	VIM-2 inhibitor 17 | IMP-1 inh-2 inactive | VIM-2 FRET ctr inactive | TEM-1 counter inactive | VIM-2 inh conf 25
O=c1[nH]c2c(s1)C(c1cccnc1)C1C3CCC(C3)C1S2 (configuration not stated)	VIM-2 inhibitor 84.2 | IMP-1 inh-2 inactive | VIM-2 FRET ctr 88.7 | TEM-1 counter inactive | VIM-2 inh conf 82.7
CCN(CC)CCOC(=O)c1cccc2c1-c1ccccc1C2O (configuration not stated)	VIM-2 inhibitor 25 | IMP-1 inh-2 inactive | VIM-2 FRET ctr inactive | TEM-1 counter inactive | VIM-2 inh conf 43
COc1ccc(-c2ccc(CNCc3ccccn3)o2)cc1Cl	VIM-2 inhibitor 55.5 | IMP-1 inh-2 inactive | VIM-2 FRET ctr inactive | TEM-1 counter inactive | VIM-2 inh conf 67.3
COc1ccccc1Cn1nc(C(=O)O)c2ccccc2c1=O	none

Compound activity (PubChem BioAssay)
